Laboratory results from ChEMBL document CHEMBL1142148, “Antibiotic susceptibility profile of bifidobacteria as affected by oxgall, acid, and hydrogen peroxide stress” (2007).
In brackets after ≈: the same amount, converted by molar mass.

What was measured:
[1] = system: Bifidobacterium animalis; assay: Antimicrobial activity against Bifidobacterium animalis ATCC 27536; format: functional
Procedure, shortened: (§1)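 Broth microdilution in MRS plus 0.05% L-cysteine-HCl. Mid-log culture adjusted to OD650 0.1, giving about 2.5 × 10^4 to 5.0 × 10^4 CFU/well, then added to twofold serial dilutions of agent. Plates incubated anaerobically at 37°C for 18 h and read at OD650. MIC is the lowest concentration matching the uninoculated blank OD, taken as the median of four repeats.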

[2] = system: Bifidobacterium bifidum; assay: Antimicrobial activity against Bifidobacterium bifidum R0071; format: functional; procedure, shortened: as §1
[3] = system: Bifidobacterium bifidum; assay: Antimicrobial activity against Bifidobacterium bifidum ATCC 15696; format: functional; procedure, shortened: as §1
[4] = system: Bifidobacterium bifidum; assay: Antimicrobial activity against Bifidobacterium bifidum BB12; format: functional; procedure, shortened: as §1
[5] = system: Bifidobacterium breve; assay: Antimicrobial activity against Bifidobacterium breve ATCC 15700; format: functional; procedure, shortened: as §1
[6] = Antimicrobial activity against Bifidobacterium infantis ATCC 15697; format: functional, Bifidobacterium longum subsp. infantis; conditions: Bifidobacterium longum; procedure, shortened: as §1
[7] = system: Bifidobacterium longum; assay: Antimicrobial activity against Bifidobacterium longum ATCC 15708; format: functional; procedure, shortened: as §1
[8] = system: Bifidobacterium longum; assay: Antimicrobial activity against Bifidobacterium longum R0175; format: functional; procedure, shortened: as §1
[9] = system: Bifidobacterium longum; assay: Antimicrobial activity against Bifidobacterium longum P/N 601377; format: functional; procedure, shortened: as §1
[10] = system: Bifidobacterium pseudolongum; assay: Antimicrobial activity against Bifidobacterium pseudolongum ATCC 25562; format: functional; procedure, shortened: as §1
[11] = system: Bifidobacterium thermophilum; assay: Antimicrobial activity against Bifidobacterium thermophilum ATCC 25866; format: functional; procedure, shortened: as §1
[12] = system: Bifidobacterium breve; assay: Antimicrobial activity against Bifidobacterium breve R0070; format: functional; procedure, shortened: as §1
[13] = system: Bifidobacterium animalis; assay: Antimicrobial activity against 60 min 1 M HCl-stressed Bifidobacterium animalis ATCC 27536 after 18 hrs; format: functional
Procedure, shortened: (§2)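 Mid-log MRS culture pelleted and resuspended in MRS broth brought to pH 2.0 with 1 M HCl, held anaerobically at 37°C for 60 min, then subcultured in MRS (pH 6.5) for 24 h anaerobically before MIC testing by broth microdilution (as for unstressed cells). Table footnote gives 18 h anaerobic regrowth after the stress. MIC is the median of four repetitions.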

[14] = system: Bifidobacterium bifidum; assay: Antimicrobial activity against 60 min 1 M HCl-stressed Bifidobacterium bifidum R0071 after 18 hrs; format: functional; procedure, shortened: as §2
[15] = system: Bifidobacterium bifidum; assay: Antimicrobial activity against 60 min 1 M HCl-stressed Bifidobacterium bifidum BB12 after 18 hrs; format: functional; procedure, shortened: as §2
[16] = system: Bifidobacterium breve; assay: Antimicrobial activity against 60 min 1 M HCl-stressed Bifidobacterium breve ATCC 15700 after 18 hrs; format: functional; procedure, shortened: as §2
[17] = system: Bifidobacterium breve; assay: Antimicrobial activity against 60 min 1 M HCl-stressed Bifidobacterium breve R0070 after 18 hrs; format: functional; procedure, shortened: as §2
[18] = Antimicrobial activity against 60 min 1 M HCl-stressed Bifidobacterium infantis ATCC 15697 after 18 hrs; format: functional, Bifidobacterium longum subsp. infantis; conditions: Bifidobacterium longum; procedure, shortened: as §2
[19] = system: Bifidobacterium longum; assay: Antimicrobial activity against 60 min 1 M HCl-stressed Bifidobacterium longum ATCC 15707 after 18 hrs; format: functional; procedure, shortened: as §2
[20] = system: Bifidobacterium longum; assay: Antimicrobial activity against 60 min 1 M HCl-stressed Bifidobacterium longum R0175 after 18 hrs; format: functional; procedure, shortened: as §2
[21] = system: Bifidobacterium longum; assay: Antimicrobial activity against 60 min 1 M HCl-stressed Bifidobacterium longum P/N 601377 after 18 hrs; format: functional; procedure, shortened: as §2
[22] = system: Bifidobacterium pseudolongum; assay: Antimicrobial activity against 60 min 1 M HCl-stressed Bifidobacterium pseudolongum ATCC 25562 after 18 hrs; format: functional; procedure, shortened: as §2
[23] = system: Bifidobacterium thermophilum; assay: Antimicrobial activity against 60 min 1 M HCl-stressed Bifidobacterium thermophilum ATCC 25866 after 18 hrs; format: functional; procedure, shortened: as §2
[24] = system: Bifidobacterium animalis; assay: Antimicrobial activity against 90 mins oxgall-stressed Bifidobacterium animalis ATCC 27536 after 18 hrs; format: functional
Procedure, shortened: (§3)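 Cells pelleted from mid-log MRS culture and resuspended in MRS (initial pH 6.5) with 0.3% (wt/vol) oxgall for 90 min anaerobically at 37°C. They were then regrown in MRS pH 6.5 for 24 h (footnote: 18 h) anaerobically and tested for MIC by the same broth microdilution assay. Median of four repetitions.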

[25] = system: Bifidobacterium bifidum; assay: Antimicrobial activity against 90 mins oxgall-stressed Bifidobacterium bifidum R0071 after 18 hrs; format: functional; procedure, shortened: as §3
[26] = system: Bifidobacterium bifidum; assay: Antimicrobial activity against 90 mins oxgall-stressed Bifidobacterium bifidum ATCC 15696 after 18 hrs; format: functional; procedure, shortened: as §3
[27] = system: Bifidobacterium bifidum; assay: Antimicrobial activity against 90 mins oxgall-stressed Bifidobacterium bifidum BB12 after 18 hrs; format: functional; procedure, shortened: as §3
[28] = system: Bifidobacterium breve; assay: Antimicrobial activity against 90 mins oxgall-stressed Bifidobacterium breve ATCC 15700 after 18 hrs; format: functional; procedure, shortened: as §3
[29] = system: Bifidobacterium breve; assay: Antimicrobial activity against 90 mins oxgall-stressed Bifidobacterium breve R0070 after 18 hrs; format: functional; procedure, shortened: as §3
[30] = Antimicrobial activity against 90 mins oxgall-stressed Bifidobacterium infantis ATCC 15697 after 18 hrs; format: functional, Bifidobacterium longum subsp. infantis; conditions: Bifidobacterium longum; procedure, shortened: as §3
[31] = system: Bifidobacterium longum; assay: Antimicrobial activity against 90 mins oxgall-stressed Bifidobacterium longum ATCC 15707 after 18 hrs; format: functional; procedure, shortened: as §3
[32] = system: Bifidobacterium longum; assay: Antimicrobial activity against 90 mins oxgall-stressed Bifidobacterium longum ATCC 15708 after 18 hrs; format: functional; procedure, shortened: as §3
[33] = system: Bifidobacterium longum; assay: Antimicrobial activity against Bifidobacterium longum ATCC 15707; format: functional; procedure, shortened: as §1
[34] = system: Bifidobacterium longum; assay: Antimicrobial activity against 90 mins oxgall-stressed Bifidobacterium longum R0175 after 18 hrs; format: functional; procedure, shortened: as §3
[35] = system: Bifidobacterium longum; assay: Antimicrobial activity against 90 mins oxgall-stressed Bifidobacterium longum P/N 601377 after 18 hrs; format: functional; procedure, shortened: as §3
[36] = system: Bifidobacterium pseudolongum; assay: Antimicrobial activity against 90 mins oxgall-stressed Bifidobacterium pseudolongum ATCC 25562 after 18 hrs; format: functional; procedure, shortened: as §3
[37] = system: Bifidobacterium thermophilum; assay: Antimicrobial activity against 90 mins oxgall-stressed Bifidobacterium thermophilum ATCC 25866 after 18 hrs; format: functional; procedure, shortened: as §3
[38] = system: Bifidobacterium animalis; assay: Antimicrobial activity against 90 mins hydrogen peroxide-stressed Bifidobacterium animalis ATCC 27536 after 18 hrs; format: functional
Procedure, shortened: (§4)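 Stress applied for 90 min at 37°C under anaerobic conditions, using MRS (initial pH 6.5) containing H2O2 at each strain's own inhibitory concentration. The H2O2 level was set beforehand by microplate tolerance testing. Challenged cells were regrown in MRS for 24 h (footnote: 18 h) before MIC testing by broth microdilution. Median of four repetitions.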

[39] = system: Bifidobacterium bifidum; assay: Antimicrobial activity against 90 mins hydrogen peroxide-stressed Bifidobacterium bifidum R0071 after 18 hrs; format: functional; procedure, shortened: as §4
[40] = system: Bifidobacterium bifidum; assay: Antimicrobial activity against 90 mins hydrogen peroxide-stressed Bifidobacterium bifidum BB12 after 18 hrs; format: functional; procedure, shortened: as §4
[41] = system: Bifidobacterium breve; assay: Antimicrobial activity against 90 mins hydrogen peroxide-stressed Bifidobacterium breve ATCC 15700 after 18 hrs; format: functional; procedure, shortened: as §4
[42] = system: Bifidobacterium breve; assay: Antimicrobial activity against 90 mins hydrogen peroxide-stressed Bifidobacterium breve R0070 after 18 hrs; format: functional; procedure, shortened: as §4
[43] = system: Bifidobacterium longum; assay: Antimicrobial activity against 90 mins hydrogen peroxide-stressed Bifidobacterium longum ATCC 15707 after 18 hrs; format: functional; procedure, shortened: as §4
[44] = system: Bifidobacterium longum; assay: Antimicrobial activity against 90 mins hydrogen peroxide-stressed Bifidobacterium longum ATCC 15708 after 18 hrs; format: functional; procedure, shortened: as §4
[45] = system: Bifidobacterium longum; assay: Antimicrobial activity against 90 mins hydrogen peroxide-stressed Bifidobacterium longum R0175 after 18 hrs; format: functional; procedure, shortened: as §4
[46] = system: Bifidobacterium longum; assay: Antimicrobial activity against 90 mins hydrogen peroxide-stressed Bifidobacterium longum P/N 601377 after 18 hrs; format: functional; procedure, shortened: as §4
[47] = system: Bifidobacterium thermophilum; assay: Antimicrobial activity against 90 mins hydrogen peroxide-stressed Bifidobacterium thermophilum ATCC 25866 after 18 hrs; format: functional; procedure, shortened: as §4

MIC [1]: 250 µg/mL (≈ 407 µM)
MIC [2]: 250 µg/mL (≈ 407 µM)
MIC [3]: 250 µg/mL (≈ 407 µM)
MIC [4]: 250 µg/mL (≈ 407 µM)
MIC [5]: 250 µg/mL (≈ 407 µM)
MIC [6]: 250 µg/mL (≈ 407 µM)
MIC [7]: 250 µg/mL (≈ 407 µM)
MIC [8]: 250 µg/mL (≈ 407 µM)
MIC [9]: 125 µg/mL (≈ 203 µM)
MIC [10]: 250 µg/mL (≈ 407 µM)
MIC [11]: 250 µg/mL (≈ 407 µM)
MIC [12]: 250 µg/mL (≈ 407 µM)
MIC [13]: 250 µg/mL (≈ 407 µM)
MIC [14]: 250 µg/mL (≈ 407 µM)
MIC [15]: 125 µg/mL (≈ 203 µM)
MIC [16]: 125 µg/mL (≈ 203 µM)
MIC [17]: 250 µg/mL (≈ 407 µM)
MIC [18]: 250 µg/mL (≈ 407 µM)
MIC [19]: 500 µg/mL (≈ 813 µM)
MIC [20]: 250 µg/mL (≈ 407 µM)
MIC [21]: 250 µg/mL (≈ 407 µM)
MIC [22]: 250 µg/mL (≈ 407 µM)
MIC [23]: 250 µg/mL (≈ 407 µM)
MIC [24]: 125 µg/mL (≈ 203 µM)
MIC [25]: 62.5 µg/mL (≈ 102 µM)
MIC [26]: 250 µg/mL (≈ 407 µM)
MIC [27]: 250 µg/mL (≈ 407 µM)
MIC [28]: 125 µg/mL (≈ 203 µM)
MIC [29]: 62.5 µg/mL (≈ 102 µM)
MIC [30]: 500 µg/mL (≈ 813 µM)
MIC [31]: 125 µg/mL (≈ 203 µM)
MIC [32]: 500 µg/mL (≈ 813 µM)
MIC [33]: 250 µg/mL (≈ 407 µM)
MIC [34]: 62.5 µg/mL (≈ 102 µM)
MIC [35]: 62.5 µg/mL (≈ 102 µM)
MIC [36]: 250 µg/mL (≈ 407 µM)
MIC [37]: 125 µg/mL (≈ 203 µM)
MIC [38]: 500 µg/mL (≈ 813 µM)
MIC [39]: 125 µg/mL (≈ 203 µM)
MIC [40]: 250 µg/mL (≈ 407 µM)
MIC [41]: 250 µg/mL (≈ 407 µM)
MIC [42]: 250 µg/mL (≈ 407 µM)
MIC [43]: 250 µg/mL (≈ 407 µM)
MIC [44]: 250 µg/mL (≈ 407 µM)
MIC [45]: 125 µg/mL (≈ 203 µM)
MIC [46]: 125 µg/mL (≈ 203 µM)
MIC [47]: 500 µg/mL (≈ 813 µM)
Structure (SMILES): NC[C@@H]1O[C@H](O[C@H]2[C@@H](O)[C@H](O[C@@H]3[C@@H](O)[C@H](N)C[C@H](N)[C@H]3O[C@H]3O[C@H](CN)[C@@H](O)[C@H](O)[C@H]3N)O[C@@H]2CO)[C@H](N)[C@@H](O)[C@@H]1O [FRAMYCETIN]
